Active and inactive are the calls of the source.
Legend:
Mus musculus [1] = experiment: Anticonvulsant activity against scMet (subcutaneous metrazole) induced seizure in mice at 4 hr; ++ = Activity at 300 mg/kg.; format: functional, organism-based; parameters: dose 300 mg/kg
Mus musculus [2] = species on record: Mus musculus; experiment: (§1) Evaluation of neurologic deficit by rotarod procedure in mice; format: functional
Method in brief: (§2)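 Male Carworth Farms number-one mice were dosed ip (30% PEG 400 vehicle) and placed on a 1-in. knurled plastic rod rotating at 6 rpm. Neurotoxicity meant failure to stay on the rod for 1 min. TD50 was determined graphically.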

Mus musculus [3] = experiment: Evaluated for toxicity by using rotarod test at in mice 30 min; +++ = Activity at 100 mg/kg,*-Loss of righting reflex at less than 300 mg/kg; format: organism-based; details: in vivo, 0.5 h
Method in brief: (§3)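 Neurotoxicity in male Carworth Farms number-one mice dosed ip in 30% PEG 400 at 30, 100, 300 and sometimes 600 mg/kg, tested 30 min or 4 h later. Mice placed on a 1-in. knurled rod rotating at 6 rpm; toxicity means failure to stay on the rod for 1 min. Scored by the lowest toxic dose; footnotes record loss of righting reflex or lethality.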

Mus musculus [4] = experiment: Anticonvulsant activity against MES (maximal electroshock) induced seizure in mice at 4 hr; ++ = Activity at 300 mg/kg.; format: functional, organism-based; parameters: dose 300 mg/kg
Method in brief: (§4)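 Male Carworth Farms number-one mice received the compound ip in 30% polyethylene glycol 400. Doses were 30, 100 and 300 mg/kg, with 600 mg/kg in some cases. Maximal electroshock seizure protection was scored at 30 min and 4 h after dosing. Activity is coded by the lowest effective dose.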

Mus musculus [5] = experiment: Anticonvulsant activity against scMet (subcutaneous metrazole) induced seizure in mice at 30 min; ++ = Activity at 300 mg/kg.; format: functional, organism-based; parameters: dose 300 mg/kg
Mus musculus [6] = experiment: Evaluated for toxicity by using rotarod test in mice at 4 hr; ++ = Activity at 300 mg/kg.; format: organism-based; parameters: dose 300 mg/kg; details: in vivo; method in brief: as §3
Mus musculus [7] = species on record: Mus musculus; experiment: Evaluation of inhibitory activity against scMet induced convulsions in mice; NA = No activity.; format: functional, organism-based
Mus musculus [8] = experiment: Anticonvulsant activity against MES (maximal electroshock) induced seizure in mice at 30 min; +++ = Activity at 100 mg/kg.; format: functional, organism-based; parameters: dose 100 mg/kg; method in brief: as §4
[9] = Protective index (PI) which is defined as the ratio of TD50 to the ED50 (MES).; format: functional
Method in brief: (§5)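 Both values come from ip dosing in 30% PEG 400 to male Carworth Farms number-one mice and were derived by the graphical method.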

Mus musculus [10] = experiment: Anticonvulsant activity against scMet (subcutaneous metrazole) induced seizure in mice at 4 hr; + = Activity at 600 mg/kg.; format: functional, organism-based; parameters: dose 600 mg/kg
Mus musculus [11] = experiment: Anticonvulsant activity against scMet (subcutaneous metrazole) induced seizure in mice at 30 min; + = Activity at 600 mg/kg.; format: functional, organism-based; parameters: dose 600 mg/kg
Mus musculus [12] = experiment: Evaluated for toxicity by using rotarod test in mice at 4 hr; + = Activity at 600 mg/kg.; format: organism-based; parameters: dose 600 mg/kg; details: in vivo; method in brief: as §3
Mus musculus [13] = experiment: Evaluated for toxicity by using rotarod test in mice at 30 min; + = Activity at 600 mg/kg.; format: organism-based; parameters: dose 600 mg/kg; details: in vivo, 0.5 h; method in brief: as §3
[14] = Protective index (PI) which is defined as the ratio of TD50 to the ED50 (ScMet).; format: functional; method in brief: as §5
Mus musculus [15] = experiment: Anticonvulsant activity against scMet (subcutaneous metrazole) induced seizure in mice at 4 hr; - = No activity at 600 mg/kg.; format: functional, organism-based; parameters: dose 600 mg/kg
Method in brief: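 Male Carworth Farms number-one mice dosed ip (30% PEG 400) at 30, 100, 300 and in some cases 600 mg/kg. Pentylenetetrazole 85 mg/kg given sc as a 0.5% solution in the posterior midline, at 30 min or 4 h. Protection means no clonic spasm of at least 5 s within 30 min. Scored by the lowest protective dose.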

Mus musculus [16] = experiment: Evaluated for toxicity by using rotarod test at in mice 30 min; +++ = Activity at 100 mg/kg,*- Loss of righting reflex at less than 600 mg/kg; format: organism-based; details: in vivo, 0.5 h; method in brief: as §3
Mus musculus [17] = experiment: Anticonvulsant activity against scMet (subcutaneous metrazole) induced seizure in mice at 30 min; +++ = Activity at 100 mg/kg.; format: functional, organism-based; parameters: dose 100 mg/kg
Mus musculus [18] = experiment: Anticonvulsant activity against scMet (subcutaneous metrazole) induced seizure in mice at 4 hr; d = No activity at 300 mg/kg.; format: functional, organism-based; parameters: dose 300 mg/kg
Mus musculus [19] = experiment: Evaluated for toxicity by using rotarod test at in mice 30 min; +++ = Activity at 100 mg/kg, *-Loss of righting reflex at less than 300 mg/kg,LD50 less than 600 mg/kg; format: organism-based; details: in vivo, 0.5 h; method in brief: as §3
Mus musculus [20] = experiment: Anticonvulsant activity against MES (maximal electroshock) induced seizure in mice at 4 hr; d = No Activity at 300 mg/kg.; format: functional, organism-based; parameters: dose 300 mg/kg; method in brief: as §4
Mus musculus [21] = experiment: Evaluation of neurologic deficit by rotarod procedure in mice*-No activity at 300 mg/kg; format: functional; method in brief: as §2
Mus musculus [22] = experiment: Anticonvulsant activity against scMet (subcutaneous metrazole) induced seizure in mice at 30 min; d = No activity at 300 mg/kg.; format: functional, organism-based; parameters: dose 300 mg/kg
Mus musculus [23] = species on record: Mus musculus; experiment: Evaluation of inhibitory activity against scMet induced convulsions in mice; format: functional
Mus musculus [24] = experiment: Anticonvulsant activity against MES (maximal electroshock) induced seizure in mice at 4 hr; f = No activity at 100 mg/kg.; format: functional, organism-based; parameters: dose 100 mg/kg; method in brief: as §4
Mus musculus [25] = experiment: Anticonvulsant activity against scMet (subcutaneous metrazole) induced seizure in mice at 4 hr; f = No activity at 100 mg/kg.; format: functional, organism-based; parameters: dose 100 mg/kg
Mus musculus [26] = experiment: Anticonvulsant activity against scMet (subcutaneous metrazole) induced seizure in mice at 30 min; +++ = Indicates activity at 100 mg/kg.; format: functional, organism-based; parameters: dose 100 mg/kg
Mus musculus [27] = experiment: Evaluated for toxicity by using rotarod test in mice at 4 hr; f = No activity at 100 mg/kg.; format: organism-based; parameters: dose 100 mg/kg; details: in vivo; method in brief: as §3
[28] = as §1; format: ADME, organism-based; details: mouse, in vivo; method in brief: as §2
Mus musculus [29] = experiment: Evaluated for toxicity by using rotarod test at in mice 30 min; +++ = Indicates activity at 100 mg/kg.; format: organism-based; parameters: dose 100 mg/kg; details: in vivo, 0.5 h; method in brief: as §3
Mus musculus [30] = experiment: Evaluated for toxicity by using rotarod test in mice at 4 hr; f = No activity at 100 mg/kg; format: organism-based; parameters: dose 100 mg/kg; details: in vivo; method in brief: as §3
Mus musculus [31] = experiment: Anticonvulsant activity against MES (maximal electroshock) induced seizure in mice at 30 min; +++ = activity at 100 mg/kg; format: functional, organism-based; parameters: dose 100 mg/kg; method in brief: as §4
Mus musculus [32] = experiment: Anticonvulsant activity against MES (maximal electroshock) induced seizure in mice at 4 hr; f = No activity at 100 mg/kg; format: functional, organism-based; parameters: dose 100 mg/kg; method in brief: as §4
Mus musculus [33] = experiment: Evaluated for toxicity by using rotarod test at in mice 30 min; +++ = activity at 100 mg/kg *-LD50 less than 300 mg/kg; format: organism-based; details: in vivo, 0.5 h; method in brief: as §3
Mus musculus [34] = experiment: Anticonvulsant activity against scMet (subcutaneous metrazole) induced seizure in mice at 4 hr; f = No activity at 100 mg/kg; format: functional, organism-based; parameters: dose 100 mg/kg
Mus musculus [35] = experiment: Anticonvulsant activity against scMet (subcutaneous metrazole) induced seizure in mice at 30 min; f = No activity at 100 mg/kg; format: functional, organism-based; parameters: dose 100 mg/kg

Structure (SMILES): CCCN(CCC)C(=O)c1ccc(N)cc1
- Activity (Mus musculus [1]): Activity at 100 mg/kg
- TD50 (Mus musculus [2]): 116 mg/kg
- Toxicity (Mus musculus [3]): Activity at 100 mg/kg,*-Loss of righting reflex at < 300 mg/kg
- Activity (Mus musculus [4]): Activity at 100 mg/kg
- Activity (Mus musculus [5]): Activity at 100 mg/kg
- Toxicity (Mus musculus [6]): Activity at 100 mg/kg,*-Loss of righting reflex at < 300 mg/kg
- ED50 (Mus musculus [7]): inactive
- Activity (Mus musculus [8]): Activity at 100 mg/kg
- PI [9]: 1.9

Structure (SMILES): CCNC(=O)c1ccc(N)cc1
- Activity (Mus musculus [10]): Activity at 100 mg/kg
- Activity (Mus musculus [11]): Activity at 100 mg/kg
- Toxicity (Mus musculus [12]): Activity at 600 mg/kg
- Activity (Mus musculus [4]): Activity at 100 mg/kg
- Activity (Mus musculus [8]): Activity at 100 mg/kg
- Toxicity (Mus musculus [13]): Activity at 600 mg/kg

Structure (SMILES): Nc1ccc(C(=O)Nc2ccccc2)cc1
- PI [14]: 1.9
- Activity (Mus musculus [15]): Not toxic
- TD50 (Mus musculus [2]): 111 mg/kg
- Toxicity (Mus musculus [16]): Activity at 100 mg/kg,*- Loss of righting reflex at < 600 mg/kg
- Activity (Mus musculus [4]): Activity at 100 mg/kg
- Toxicity (Mus musculus [6]): Activity at 100 mg/kg,*- Loss of righting reflex at < 600 mg/kg
- Activity (Mus musculus [17]): Activity at 100 mg/kg
- PI [9]: 2.2

Structure (SMILES): CCCCNC(=O)c1ccc(N)cc1
- PI [14]: 1.3
- Activity (Mus musculus [18]): No activity
- Toxicity (Mus musculus [19]): Activity at 100 mg/kg, *-Loss of righting reflex at < 300mg/kg,LD50 < 600 mg/kg
- Toxicity (Mus musculus [6]): Activity at 100 mg/kg, *-Loss of righting reflex at < 300mg/kg,LD50 < 600 mg/kg
- Activity (Mus musculus [20]): No activity
- Activity (Mus musculus [8]): Activity at 100 mg/kg
- PI [9]: 2.2
- TD50 (Mus musculus [21]): 105 mg/kg
- Activity (Mus musculus [22]): No activity
- ED50 (Mus musculus [23]): 83 mg/kg

Structure (SMILES): CCCCCNC(=O)c1ccc(N)cc1
- PI [14]: 1.2
- Activity (Mus musculus [24]): No activity
- Activity (Mus musculus [25]): No activity
- Activity (Mus musculus [26]): Activity at 100 mg/kg
- Toxicity (Mus musculus [27]): No activity
- TD50 [28]: 68.5 mg/kg
- Toxicity (Mus musculus [29]): activity at 100 mg/kg
- Activity (Mus musculus [8]): Activity at 100 mg/kg
- PI [9]: 1.6

Structure (SMILES): CCCCCCNC(=O)c1ccc(N)cc1
- Toxicity (Mus musculus [30]): No activity
- Activity (Mus musculus [31]): activity at 100 mg/kg
- Activity (Mus musculus [32]): No activity
- Toxicity (Mus musculus [33]): activity at 100 mg/kg *-LD50 < 300 mg/kg
- Activity (Mus musculus [34]): No activity
- Activity (Mus musculus [35]): No activity

From ChEMBL document CHEMBL1122671, “Anticonvulsant activity of some 4-aminobenzamides” (J Med Chem, 1984)
